# From ChEMBL document CHEMBL1123309, “Esters and lactones of phenolic amino carboxylic acids: prodrugs for iron chelation” (J Med Chem, 1986)
# Values joined by “and” are separate entries in the source; they are usually repeats but may differ in a detail not shown here. Equal entries are not always repeated.
# Tests used:
# [1] = system: Mus musculus; assay: BDF1 male mice were administered with 100 mg/kg intraperitoneally and percent change in iron levels was determined in Urine; assay type: functional; conditions: route intraperitoneal
# In short: (§1)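 Male BDF1 mice made iron-overloaded by transfusion of washed, heat-treated (50 °C, 30 min) canine red cells. Dosing began 2 days after the last transfusion, once daily for 7 days, in distilled water or 2% Polysorbate 80 suspension. Daily group urine was collected. Pooled feces were digested in 1 N HCl (90 °C, 30 min). Liver and spleen were homogenized in saline. Iron was measured by atomic absorption and expressed as % change vs transfused controls.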
# [2] = system: Mus musculus; assay: BDF1 male mice were administered with 200 mg/kg intraperitoneally and percent change in iron levels was determined in Urine; assay type: functional; conditions: route intraperitoneal; in short: as §1
# [3] = system: Mus musculus; assay: BDF1 male mice were administered with 100 mg/kg intraperitoneally and percent change in iron levels was determined in Spleen; assay type: functional; conditions: route intraperitoneal; in short: as §1
# [4] = system: Mus musculus; assay: BDF1 male mice were administered with 200 mg/kg intraperitoneally and number of survivors was determined out of 10 tested; assay type: functional; conditions: route intraperitoneal
# In short: (§2)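 Male BDF1 mice were iron-loaded by transfusion of canine red cells. The cells were heparinised, washed twice in isotonic saline and heated at 50 °C for 30 min. Dosing started two days after the last transfusion, once daily for 7 consecutive days. Compounds were given in distilled water or as a fine aqueous suspension with Polysorbate 80 (2% final). Toxic signs were recorded daily and survivors counted per group.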
# [5] = system: Mus musculus; assay: BDF1 male mice were administered with 100 mg/kg intraperitoneally and percent change in iron levels was determined in Liver; assay type: functional; conditions: route intraperitoneal; in short: as §1
# [6] = system: Mus musculus; assay: BDF1 male mice were administered with 200 mg/kg intraperitoneally and percent change in iron levels was determined in Spleen; assay type: functional; conditions: route intraperitoneal; in short: as §1
# [7] = system: Mus musculus; assay: BDF1 male mice were administered with 100 mg/kg intraperitoneally and percent change in iron levels was determined in Feces; assay type: functional; conditions: route intraperitoneal; in short: as §1
# [8] = system: Mus musculus; assay: BDF1 male mice were administered with 100 mg/kg intraperitoneally and number of survivors was determined out of 10 tested; assay type: functional; conditions: route intraperitoneal; in short: as §2
# [9] = system: Mus musculus; assay: BDF1 male mice were administered with 200 mg/kg intraperitoneally and percent change in iron levels was determined in liver; assay type: functional; conditions: route intraperitoneal; in short: as §1
# [10] = system: Mus musculus; assay: BDF1 male mice were administered with 200 mg/kg intraperitoneally and percent change in iron levels was determined in Feces; assay type: functional; conditions: route intraperitoneal; in short: as §1
# [11] = system: Rattus norvegicus; assay: Percent change in iron levels was determined in urine using iron overload rat model where the route of administration is Peroral; assay type: ADME, organism-based; conditions: in vivo, po
# [12] = system: Rattus norvegicus; assay: Percent change in iron levels was determined in urine using iron overload rat model where the route of administration is Intraperitoneal; assay type: ADME, organism-based; conditions: in vivo, ip
# [13] = system: Rattus norvegicus; assay: Percent change in iron levels was determined in feces using iron overload rat model where the route of administration is Peroral; assay type: ADME, organism-based; conditions: in vivo, po
# [14] = system: Mus musculus; assay: BDF1 male mice were administered with 300 mg/kg intraperitoneally and percent change in iron levels was determined in Feces; assay type: functional; conditions: route intraperitoneal
# In short: (§3)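 Male BDF1 mice were hypertransfused with washed, heat-treated (50 °C, 30 min) canine red cells. Starting 2 days after the last transfusion, they received one ip injection daily for 7 days, in distilled water or an aqueous suspension with Polysorbate 80 (2% final). Group urine was collected every 24 h. Feces were digested in 1 N HCl (90 °C, 30 min, triplicate). Liver and spleen were homogenized. Iron was measured by atomic absorption and reported as % change vs transfused controls.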
# [15] = system: Mus musculus; assay: BDF1 male mice were administered with 300 mg/kg intraperitoneally and percent change in iron levels was determined in liver; assay type: functional; conditions: route intraperitoneal; in short: as §3
# [16] = system: Rattus norvegicus; assay: Percent change in iron levels was determined in feces using iron overload rat model where the route of administration is Intraperitoneal; assay type: ADME, organism-based; conditions: in vivo, ip
# [17] = system: Mus musculus; assay: BDF1 male mice were administered with 300 mg/kg intraperitoneally and percent change in iron levels was determined in Urine; assay type: functional; conditions: route intraperitoneal; in short: as §3
# [18] = system: Mus musculus; assay: BDF1 male mice were administered with 300 mg/kg intraperitoneally and percent change in iron levels was determined in Spleen; assay type: functional; conditions: route intraperitoneal; in short: as §3
# [19] = Compound was evaluated for lethal dose after intraperitoneal administration using iron overload rat model; assay type: toxicity, organism-based; conditions: in vivo, ip
# [20] = system: Mus musculus; assay: BDF1 male mice were administered with 300 mg/kg intraperitoneally and number of survivors was determined out of 10 tested; assay type: functional; conditions: route intraperitoneal; in short: as §2
# [21] = system: Mus musculus; assay: BDF1 male mice were administered with 200 mg/kg orally and percent change in iron levels was determined in liver; assay type: functional; conditions: route oral; in short: as §1
# [22] = system: Mus musculus; assay: BDF1 male mice were administered with 100 mg/kg orally and percent change in iron levels was determined in spleen; assay type: functional; conditions: route intraperitoneal, in the assay text read “intraperitoneally” for “orally”; in short: as §1
# [23] = system: Mus musculus; assay: BDF1 male mice were administered with 25 mg/kg orally and percent change in iron levels was determined in faeces; assay type: functional, Feces; conditions: dose 100 mg/kg; route intraperitoneal; in the assay text read “100 mg/kg intraperitoneally” for “25 mg/kg orally”
# [24] = system: Mus musculus; assay: BDF1 male mice were administered with 25 mg/kg orally and percent change in iron levels was determined in urine; assay type: functional; conditions: dose 100 mg/kg; route intraperitoneal; in the assay text read “100 mg/kg intraperitoneally” for “25 mg/kg orally”
# [25] = Half life was determined at pH 10.5 in the presence of Fe(III) Half life was determined Titrimetrically; assay type: ADME; conditions: pH 7.5; in the assay text read “pH 7.5” for “pH 10.5”
# In short: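 Metal and chelator were each 5 × 10⁻⁴ M. Constant pH was held with 0.05 M NaOH. Hydrolysis rate came from base consumption, with first-order kinetics.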
# [26] = system: Mus musculus; assay: BDF1 male mice were administered with the compound and number of survivors was determined at a dose 100 mg/kg intraperitoneally out of 10 tested; assay type: functional; conditions: route intraperitoneal; in short: as §2
# [27] = First order rate constant was determined Spectrophotometrically at pH 7.5 in the presence of Fe(III)
# [28] = system: Mus musculus; assay: BDF1 male mice were administered with 200 mg/kg orally and percent change in iron levels was determined in spleen; assay type: functional; conditions: route oral; in short: as §1
# [29] = system: Mus musculus; assay: BDF1 male mice were administered with the compound and number of survivors was determined at a dose 200 mg/kg peroral out of 10 tested; assay type: functional; conditions: route oral; in short: as §2
# [30] = Half life was determined at pH 7.5 in the presence of Fe(III) Half life was determined Spectrophotometrically
# [31] = First order rate constant was determined Titrimetrically) at pH 7.5 in the presence of Fe(III)
# [32] = system: Mus musculus; assay: BDF1 male mice were administered with 200 mg/kg orally and percent change in iron levels was determined in faeces; assay type: functional, Feces; conditions: route oral; in short: as §1
# [33] = system: Mus musculus; assay: BDF1 male mice were administered with 200 mg/kg ip and percent change in iron levels was determined in Urine; assay type: functional; conditions: route intraperitoneal; in short: as §1
# [34] = system: Mus musculus; assay: BDF1 male mice were administered with 200 mg/kg po and percent change in iron levels was determined in Spleen; assay type: functional
# In short: (§4)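 Hypertransfused male BDF1 mice (canine red cells, washed and heated at 50 °C for 30 min) were dosed orally for 7 days with compound in distilled water or a fine suspension with Polysorbate 80 (2% final). Daily group urine and pooled feces (1 N HCl digest, 90 °C, 30 min, triplicate) were collected, and liver and spleen were homogenized. Iron was measured by atomic absorption and reported as % change vs transfused control.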
# [35] = system: Mus musculus; assay: BDF1 male mice were administered with 200 mg/kg po and percent change in iron levels was determined in Feces; assay type: functional; in short: as §4
# [36] = system: Mus musculus; assay: BDF1 male mice were administered with the compound and number of survivors was determined at a dose 200 mg/kg ip out of 10 tested; assay type: functional; conditions: route intraperitoneal; in short: as §2
# [37] = system: Mus musculus; assay: BDF1 male mice were administered with 200 mg/kg po and percent change in iron levels was determined in Liver; assay type: functional; in short: as §4
# [38] = system: Mus musculus; assay: BDF1 male mice were administered with 200 mg/kg ip and percent change in iron levels was determined in Feces; assay type: functional; conditions: route intraperitoneal; in short: as §1
# [39] = system: Mus musculus; assay: BDF1 male mice were administered with 200 mg/kg ip and percent change in iron levels was determined in Spleen; assay type: functional; conditions: route intraperitoneal; in short: as §1
# [40] = system: Mus musculus; assay: BDF1 male mice were administered with 200 mg/kg ip and percent change in iron levels was determined in Liver; assay type: functional; conditions: route intraperitoneal; in short: as §1
# [41] = system: Mus musculus; assay: BDF1 male mice were administered with 200 mg/kg poand percent change in iron levels was determined in Urine; assay type: functional; in short: as §4
smiles,measurement,setting,value
O=C([O-])CN(CCN(CC(=O)[O-])c1ccccc1O)c1ccccc1O.[Na+].[Na+],Iron change,[1],106%
same,Iron change,[2],143%
same,Iron change,[3],7%
same,No. of survivors,[4],5
same,Iron change,[5],-22%
same,Iron change,[6],22%
same,Iron change,[7],3%
same,No. of survivors,[8],10
same,Iron change,[9],-22%
same,Iron change,[10],-15%
O=C(O)CN(Cc1ccccc1O)CC(O)CN(CC(=O)O)Cc1ccccc1O,Iron change,[11],30%
same,Iron change,[12],118%
same,Iron change,[13],20%
same,Iron change,[14],-32%
same,Iron change,[15],-50%
same,Iron change,[16],255%
same,Iron change,[17],127%
same,Iron change,[18],6%
same,LD50,[19],≥ 800 mg/kg
same,No. of survivors,[20],10
CCOC(=O)CN(CCN(CC(=O)OCC)Cc1ccccc1O)Cc1ccccc1O,Iron change,[21],-49% and -63%
same,Iron change,[22],4%
same,Iron change,[23],26%
same,Iron change,[24],240%
same,half-life,[25],34.8 min
same,No. of survivors,[26],10
same,10E2 k1,[27],1.14 min⁻¹
same,Iron change,[28],-34%
same,No. of survivors,[29],8
same,half-life,[30],60.6 min
same,10E2 k1,[31],1.99 min⁻¹
same,Iron change,[32],-77%
CC(C)(C)OC(=O)CN(CCN(CC(=O)OC(C)(C)C)Cc1ccccc1O)Cc1ccccc1O,Iron change,[33],-1%
same,Iron change,[34],5%
same,Iron change,[35],-13%
same,No. of survivors,[36],10
same,Iron change,[37],6%
same,Iron change,[38],-1%
same,Iron change,[39],-5%
same,Iron change,[40],10%
same,Iron change,[41],-27%
same,No. of survivors,[29],10
